Measurements reported in ChEMBL document CHEMBL1147809, “Tumor-cell-targeted methionine-enkephalin analogues containing unnatural amino acids: design, synthesis, and in vitro antitumor activity” (2006).

These compounds were tested on HeLa (assay: Antiproliferative activity against human HeLa cell line at 1000 uM relative to control).
Format: functional
Method in brief: (§1)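 Cells from ATCC grown as monolayers in DMEM with 10% FBS, 2 mM glutamine, penicillin/streptomycin, 37 °C, 5% CO2. Seeded at 2 × 10^4 cells/mL, and after 24 h the medium was replaced with fresh medium containing compound (water/10% DMSO stock, PBS working dilutions 10^-3 to 10^-6 M). Exposure was 72 h, then MTT read-out. Growth % = (A_peptide − A_blank)/(A_control − A_blank) × 100, with inhibition taken relative to untreated cells. Values are means of three experiments run in triplicate.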
Work on `N[C@@H](Cc1ccc(O)cc1)C(=O)N[C@H](C(=O)O)C1C2CC3CC(C2)CC1C3` (stereo not given in full) yielded an inhibition at 1000 µM of 14.8%.

These compounds were tested on HBL (assay: Antiproliferative activity against human HBL cell line at 10 uM relative to control).
Format: functional
Method in brief: as §1
Work on `N[C@@H](Cc1ccc(O)cc1)C(=O)N[C@H](C(=O)O)C1C2CC3CC(C2)CC1C3` (stereo not given in full) yielded an inhibition at 10 µM of 3.9%.

Each compound was assayed on HBL (assay: Antiproliferative activity against human HBL cell line at 1000 uM relative to control).
Format: functional
Method in brief: as §1
`N[C@@H](Cc1ccc(O)cc1)C(=O)N[C@H](C(=O)O)C1C2CC3CC(C2)CC1C3` (stereo not given in full) was tested, and the inhibition at 1000 µM was 7.3%.

What follows are compounds tested on HT-29 (assay: Antiproliferative activity against human HT29 cell line at 10 uM relative to control).
Format: functional
Method in brief: as §1
Compound `N[C@@H](Cc1ccc(O)cc1)C(=O)N[C@H](C(=O)O)C1C2CC3CC(C2)CC1C3` (stereo not given in full) has an inhibition at 10 µM of 8.9%.

These compounds were tested on HT-29 (assay: Antiproliferative activity against human HT29 cell line at 100 uM relative to control).
Format: functional
Method in brief: as §1
Work on `N[C@@H](Cc1ccc(O)cc1)C(=O)N[C@H](C(=O)O)C1C2CC3CC(C2)CC1C3` (stereo not given in full) yielded an inhibition at 100 µM of 3.4%.

These compounds were tested on HT-29 (assay: Antiproliferative activity against human HT29 cell line at 1000 uM relative to control).
Format: functional
Method in brief: as §1
`N[C@@H](Cc1ccc(O)cc1)C(=O)N[C@H](C(=O)O)C1C2CC3CC(C2)CC1C3` (stereo not given in full) showed an inhibition at 1000 µM of 20.8%.

What follows are compounds tested on SW-620 (assay: Antiproliferative activity against human SW620 cell line at 10 uM relative to control).
Format: functional
Method in brief: as §1
`N[C@@H](Cc1ccc(O)cc1)C(=O)N[C@H](C(=O)O)C1C2CC3CC(C2)CC1C3` (stereo not given in full) was tested, and the inhibition at 10 µM was 21.9%.

These compounds were tested on SW-620 (assay: Antiproliferative activity against human SW620 cell line at 100 uM relative to control).
Format: functional
Method in brief: as §1
`N[C@@H](Cc1ccc(O)cc1)C(=O)N[C@H](C(=O)O)C1C2CC3CC(C2)CC1C3` (stereo not given in full) gave an inhibition at 100 µM of 11.8%.

Each compound was assayed on SW-620 (assay: Antiproliferative activity against human SW620 cell line at 1000 uM relative to control).
Format: functional
Method in brief: as §1
`N[C@@H](Cc1ccc(O)cc1)C(=O)N[C@H](C(=O)O)C1C2CC3CC(C2)CC1C3` (stereo not given in full) was tested, and the inhibition at 1000 µM was 17.9%.

What follows are compounds tested on Caco-2 (assay: Antiproliferative activity against human Caco-2 cell line at 10 uM relative to control).
Format: functional
Method in brief: as §1
Compound `N[C@@H](Cc1ccc(O)cc1)C(=O)N[C@H](C(=O)O)C1C2CC3CC(C2)CC1C3` (stereo not given in full) has an inhibition at 10 µM of 16.5%.

The compounds below were run on Caco-2 (assay: Antiproliferative activity against human Caco-2 cell line at 100 uM relative to control).
Format: functional
Method in brief: as §1
In the case of `N[C@@H](Cc1ccc(O)cc1)C(=O)N[C@H](C(=O)O)C1C2CC3CC(C2)CC1C3` (stereo not given in full), the inhibition at 100 µM is reported as 8.4%.

These compounds were tested on Caco-2 (assay: Antiproliferative activity against human Caco-2 cell line at 1000 uM relative to control).
Format: functional
Method in brief: as §1
`N[C@@H](Cc1ccc(O)cc1)C(=O)N[C@H](C(=O)O)C1C2CC3CC(C2)CC1C3` (stereo not given in full) was tested, and the inhibition at 1000 µM was 14.5%.

The compounds below were run on MCF7 (assay: Antiproliferative activity against human MCF7 cell line at 10 uM relative to control).
Format: functional
Method in brief: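 MTT assay on monolayer cells grown in DMEM with 10% FBS, 2 mM glutamine, penicillin and streptomycin, at 37 °C in 5% CO2. Cells were plated at 2 × 10^4 cells/mL on day 0. After 24 h the medium was replaced with fresh medium containing compound (working dilutions in PBS from 10% DMSO/water stock), then incubated 72 h. Percent growth inhibition was calculated against untreated cells after blank subtraction. Values are means of three experiments run in triplicate.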
Work on `N[C@@H](Cc1ccc(O)cc1)C(=O)N[C@H](C(=O)O)C1C2CC3CC(C2)CC1C3` (stereo not given in full) yielded an inhibition at 10 µM of 1.1%.

Each compound was assayed on MCF7 (assay: Antiproliferative activity against human MCF7 cell line at 100 uM relative to control).
Format: functional
Method in brief: as §1
`N[C@@H](Cc1ccc(O)cc1)C(=O)N[C@H](C(=O)O)C1C2CC3CC(C2)CC1C3` (stereo not given in full) was tested, and the inhibition at 100 µM was 1.2%.

The compounds below were run on MCF7 (assay: Antiproliferative activity against human MCF7 cell line at 1000 uM relative to control).
Format: functional
Method in brief: as §1
`N[C@@H](Cc1ccc(O)cc1)C(=O)N[C@H](C(=O)O)C1C2CC3CC(C2)CC1C3` (stereo not given in full) gave an inhibition at 1000 µM of 17.8%.

Each compound was assayed on HEp-2 (assay: Antiproliferative activity against human HEp2 cell line at 10 uM relative to control).
Format: functional
Method in brief: as §1
`N[C@@H](Cc1ccc(O)cc1)C(=O)N[C@H](C(=O)O)C1C2CC3CC(C2)CC1C3` (stereo not given in full) showed an inhibition at 10 µM of 6.4%.

What follows are compounds tested on HEp-2 (assay: Antiproliferative activity against human HEp2 cell line at 100 uM relative to control).
Format: functional
Method in brief: as §1
With `N[C@@H](Cc1ccc(O)cc1)C(=O)N[C@H](C(=O)O)C1C2CC3CC(C2)CC1C3` (stereo not given in full) the inhibition at 100 µM was 8.2%.

These compounds were tested on HEp-2 (assay: Antiproliferative activity against human HEp2 cell line at 1000 uM relative to control).
Format: functional
Method in brief: as §1
For `N[C@@H](Cc1ccc(O)cc1)C(=O)N[C@H](C(=O)O)C1C2CC3CC(C2)CC1C3` (stereo not given in full), the inhibition at 1000 µM was 21.2%.

What follows are compounds tested on HeLa (assay: Antiproliferative activity against human HeLa cell line at 10 uM relative to control).
Format: functional
Method in brief: as §1
`N[C@@H](Cc1ccc(O)cc1)C(=O)N[C@H](C(=O)O)C1C2CC3CC(C2)CC1C3` (stereo not given in full) showed an inhibition at 10 µM of 6.1%.

Each compound was assayed on HeLa (assay: Antiproliferative activity against human HeLa cell line at 100 uM relative to control).
Format: functional
Method in brief: as §1
`N[C@@H](Cc1ccc(O)cc1)C(=O)N[C@H](C(=O)O)C1C2CC3CC(C2)CC1C3` (stereo not given in full) showed an inhibition at 100 µM of 3.1%.

What follows are compounds tested on SW-620 (assay: Antiproliferative activity against human SW620 cell line at 1 uM relative to control).
Format: functional
Method in brief: as §1
`N[C@@H](Cc1ccc(O)cc1)C(=O)N[C@H](C(=O)O)C1C2CC3CC(C2)CC1C3` (stereo not given in full) gave an inhibition at 1 µM of 10.5%.

What follows are compounds tested on Caco-2 (assay: Antiproliferative activity against human Caco-2 cell line at 1 uM relative to control).
Format: functional
Method in brief: as §1
`N[C@@H](Cc1ccc(O)cc1)C(=O)N[C@H](C(=O)O)C1C2CC3CC(C2)CC1C3` (stereo not given in full) showed an inhibition at 1 µM of 3.7%.

These compounds were tested on HEp-2 (assay: Antiproliferative activity against human HEp2 cell line at 1 uM relative to control).
Format: functional
Method in brief: as §1
For `N[C@@H](Cc1ccc(O)cc1)C(=O)N[C@H](C(=O)O)C1C2CC3CC(C2)CC1C3` (stereo not given in full), the inhibition at 1 µM was 6.2%.

These compounds were tested on HeLa (assay: Antiproliferative activity against human HeLa cell line at 1 uM relative to control).
Format: functional
Method in brief: as §1
In the case of `N[C@@H](Cc1ccc(O)cc1)C(=O)N[C@H](C(=O)O)C1C2CC3CC(C2)CC1C3` (stereo not given in full), the inhibition at 1 µM is reported as 7.5%.

The compounds below were run on HT-29 (assay: Antiproliferative activity against human HT29 cell line at 1 uM relative to control).
Format: functional
Method in brief: as §1
Work on `N[C@@H](Cc1ccc(O)cc1)C(=O)N[C@H](C(=O)O)C1C2CC3CC(C2)CC1C3` (stereo not given in full) yielded an inhibition at 1 µM of 4.9%.
